{"source": "ChEMBL document CHEMBL1124089", "about": "“Binaltorphimine-related bivalent ligands and their kappa opioid receptor antagonist selectivity” (J Med Chem, 1988)", "key": {"[1]": {"assay": "Ratio of antagonistic activity for delta and kappa receptors", "format": "functional", "in_short": "(§1)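 Selectivity ratios mu/kappa and delta/kappa calculated from Ke values; Ke = [antagonist]/(IC50 ratio − 1), using ethylketazocine (kappa) and morphine (mu) in GPI and DADLE (delta) in MVD.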"}, "[2]": {"target": "T1, Opioid receptor (mu and kappa) (Cavia porcellus) (UniProt P41144+P97266)", "T1 sequence (P41144 whole entry, looked up)": "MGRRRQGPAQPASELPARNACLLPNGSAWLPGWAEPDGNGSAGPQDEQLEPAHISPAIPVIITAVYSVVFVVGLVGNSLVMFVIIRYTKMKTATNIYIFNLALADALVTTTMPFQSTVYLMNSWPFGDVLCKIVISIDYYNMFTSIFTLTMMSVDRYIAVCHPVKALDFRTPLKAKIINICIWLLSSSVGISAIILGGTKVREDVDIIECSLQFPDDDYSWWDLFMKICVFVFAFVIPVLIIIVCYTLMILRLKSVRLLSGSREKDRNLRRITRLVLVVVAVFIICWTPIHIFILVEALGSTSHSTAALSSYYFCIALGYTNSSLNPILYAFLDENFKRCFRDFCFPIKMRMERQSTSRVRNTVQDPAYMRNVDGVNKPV", "T1 sequence (P97266 whole entry, looked up)": "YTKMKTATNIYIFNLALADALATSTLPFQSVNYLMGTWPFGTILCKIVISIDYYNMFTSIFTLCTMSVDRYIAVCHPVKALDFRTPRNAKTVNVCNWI", "assay": "Ratio of antagonistic activity for mu and kappa receptors", "format": "functional", "in_short": "as §1"}, "[3]": {"assay": "Ratio of IC50 morphine and antagonist binding to opioid receptor"}, "[4]": {"target": "Kappa-type opioid receptor (Cavia porcellus) (UniProt P41144)", "sequence (P41144 whole entry)": "as the sequence (P41144 whole entry, looked up) above", "assay": "Antagonistic activity for Opioid receptor kappa 1 of guinea pig ileal longitudinal muscle at 100 nM", "format": "functional"}, "[5]": {"target": "Mu-type opioid receptor (Cavia porcellus) (UniProt P97266)", "sequence (P97266 whole entry)": "as the sequence (P97266 whole entry, looked up) above", "details": "20 nM"}, "[6]": {"target": "T1, Opioid receptor (mu and kappa) (Cavia porcellus)", "assay": "Ratio of IC50 ethylketazocine and antagonist binding to opioid receptor", "format": "protein assay"}, "[7]": {"target": "Delta-type opioid receptor (Mus musculus) (UniProt P32300)", "sequence (P32300 whole entry)": "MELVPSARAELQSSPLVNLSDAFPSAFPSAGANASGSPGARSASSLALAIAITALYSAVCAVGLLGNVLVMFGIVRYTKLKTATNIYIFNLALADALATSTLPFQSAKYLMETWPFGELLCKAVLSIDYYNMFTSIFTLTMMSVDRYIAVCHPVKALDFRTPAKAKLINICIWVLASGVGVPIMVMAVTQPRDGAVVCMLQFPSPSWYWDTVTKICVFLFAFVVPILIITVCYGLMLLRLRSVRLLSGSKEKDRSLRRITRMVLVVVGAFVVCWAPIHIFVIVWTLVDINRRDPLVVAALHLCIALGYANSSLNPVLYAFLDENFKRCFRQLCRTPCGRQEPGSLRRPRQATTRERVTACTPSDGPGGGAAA", "assay": "Ratio of IC50 DADLE and antagonist binding to delta opioid receptor"}, "[8]": {"target": "Delta-type opioid receptor (Mus musculus) (UniProt P32300)", "details": "Vas deferens, 200 nM"}, "[9]": {"target": "Mu-type opioid receptor (Cavia porcellus) (UniProt P97266)", "assay": "Antagonistic activity for Opioid receptor mu 1 in guinea pig ileal longitudinal muscle at 100 nM", "format": "functional"}, "[10]": {"target": "Delta-type opioid receptor (Mus musculus) (UniProt P32300)", "assay": "Antagonistic activity for Opioid receptor delta 1 in mouse vas deferens preparation at 100 nM", "format": "functional"}, "[11]": {"target": "Delta-type opioid receptor (Mus musculus) (UniProt P32300)", "assay": "Ratio of IC50 DADLE and antagonist binding to delta opioid receptor; Not calculated"}, "[12]": {"target": "Kappa-type opioid receptor (Cavia porcellus) (UniProt P41144)", "assay": "Antagonistic activity for Opioid receptor kappa 1 in guinea pig ileal longitudinal muscle at 200 nM", "format": "functional"}, "[13]": {"target": "Mu-type opioid receptor (Cavia porcellus) (UniProt P97266)", "assay": "Antagonistic activity for Opioid receptor mu 1 in guinea pig ileal longitudinal muscle at 200 nM", "format": "functional"}, "[14]": {"target": "Delta-type opioid receptor (Mus musculus) (UniProt P32300)", "assay": "Antagonistic activity for Opioid receptor delta 1 in mouse vas deferens at 200 nM", "format": "functional, tissue-based"}, "[15]": {"target": "Delta-type opioid receptor (Mus musculus, UniProt P32300)", "sequence (P32300 whole entry)": "as above", "assay": "Agonistic activity in mouse vas deferens", "format": "functional, tissue-based"}, "[16]": {"target": "T2, Opioid receptor (mu and kappa) (Cavia porcellus, UniProt P41144+P97266)", "assay": "Agonistic activity in guinea pig ileal longitudinal muscle", "format": "functional, tissue-based, Muscle tissue"}, "[17]": {"target": "Kappa-type opioid receptor (Cavia porcellus) (UniProt P41144)", "assay": "Antagonistic activity for Opioid receptor kappa 1 in guinea pig ileal longitudinal muscle at 20 nM", "format": "functional"}, "[18]": {"target": "Mu-type opioid receptor (Cavia porcellus) (UniProt P97266)", "details": "100 nM"}, "[19]": {"target": "Delta-type opioid receptor (Mus musculus) (UniProt P32300)", "details": "Vas deferens, 20 nM"}, "[20]": {"target": "T2, Opioid receptor (mu and kappa)", "assay": "Agonistic activity in guinea pig ileal longitudinal muscle after beta-FNA (200 nM) 60 min treatment", "format": "functional, tissue-based, Muscle tissue", "in_short": "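GPI pretreated with beta-FNA so that functional mu receptors are absent; agonist IC50 determined in this tissue and compared with IC50 in untreated GPI.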"}}, "data": [{"compound": "Oc1ccc2c3c1O[C@H]1c4[nH]c5c(c4C[C@@]4(O)[C@@H](C2)N(CC2CC2)CC[C@]314)C[C@@]1(O)[C@H]2Cc3ccc(O)c4c3[C@@]1(CCN2CC1CC1)[C@H]5O4", "values": [{"measurement": "Selectivity ratio", "setting": "[1]", "value": 49}, {"measurement": "Selectivity ratio", "setting": "[2]", "value": 32}, {"measurement": "Ratio", "setting": "[3]", "value": 2.6}, {"measurement": "Ke", "setting": "[4]", "value": 0.41, "unit": "nM"}, {"measurement": "Ke", "setting": "[5]", "value": 13, "unit": "nM"}, {"measurement": "Ratio", "setting": "[6]", "value": 49.1}, {"measurement": "Ratio", "setting": "[7]", "value": 2}, {"measurement": "Ke", "setting": "[8]", "value": 20, "unit": "nM"}]}, {"compound": "Oc1ccc2c3c1O[C@H]1c4[nH]ccc4C[C@@]4(O)[C@@H](C2)N(CC2CC2)CC[C@]314", "values": [{"measurement": "Selectivity ratio", "setting": "[1]", "value": 1.5}, {"measurement": "Selectivity ratio", "setting": "[2]", "value": 0.3}, {"measurement": "Ratio", "setting": "[3]", "value": 155}, {"measurement": "Ke", "setting": "[4]", "value": 2.1, "unit": "nM"}, {"measurement": "Ke", "setting": "[9]", "value": 0.65, "unit": "nM"}, {"measurement": "Ke", "setting": "[10]", "value": 3.2, "unit": "nM"}, {"measurement": "Ratio", "setting": "[6]", "value": 49.5}, {"measurement": "Ratio", "setting": "[7]", "value": 32.3}]}, {"compound": "CC(=O)Oc1ccc2c3c1O[C@H]1c4[nH]c5c(c4C[C@@]4(OC(C)=O)[C@@H](C2)N(CC2CC2)CC[C@]314)C[C@@]1(OC(C)=O)[C@H]2Cc3ccc(OC(C)=O)c4c3[C@@]1(CCN2CC1CC1)[C@H]5O4", "values": [{"measurement": "Ratio", "setting": "[3]", "value": 1.2}, {"measurement": "Ratio", "setting": "[11]", "value": 1.4}, {"measurement": "Ratio", "setting": "[6]", "value": 1.6}]}, {"compound": "COc1ccc2c3c1O[C@H]1c4[nH]c5c(c4C[C@@]4(O)[C@@H](C2)N(CC2CC2)CC[C@]314)C[C@@]1(O)[C@H]2Cc3ccc(O)c4c3[C@@]1(CCN2CC1CC1)[C@H]5O4", "values": [{"measurement": "Selectivity ratio", "setting": "[1]", "value": 35}, {"measurement": "Selectivity ratio", "setting": "[2]", "value": 29}, {"measurement": "Ratio", "setting": "[3]", "value": 6.3}, {"measurement": "Ke", "setting": "[12]", "value": 1.3, "unit": "nM"}, {"measurement": "Ke", "setting": "[13]", "value": 38, "unit": "nM"}, {"measurement": "Ratio", "setting": "[6]", "value": 153}, {"measurement": "Ratio", "setting": "[7]", "value": 5.4}, {"measurement": "Ke", "setting": "[14]", "value": 45, "unit": "nM"}]}, {"compound": "CN1CC[C@]23c4c5ccc(O)c4O[C@H]2c2[nH]c4c(c2C[C@H]3[C@H]1C5)C[C@H]1[C@H]2Cc3ccc(O)c5c3[C@@]1(CCN2C)[C@H]4O5", "values": [{"measurement": "Ratio", "setting": "[3]", "value": 0.68}, {"measurement": "IC50", "setting": "[15]", "value": 0.052, "unit": "µM"}, {"measurement": "IC50", "setting": "[16]", "value": 0.053, "unit": "µM"}, {"measurement": "Ratio", "setting": "[6]", "value": 0.79}, {"measurement": "Ratio", "setting": "[7]", "value": 0.85}]}, {"compound": "COc1ccc2c3c1O[C@H]1c4[nH]c5c(c4C[C@@]4(O)[C@@H](C2)N(CC2CC2)CC[C@]314)C[C@@]1(O)[C@H]2Cc3ccc(OC)c4c3[C@@]1(CCN2CC1CC1)[C@H]5O4", "values": [{"measurement": "Ratio", "setting": "[3]", "value": 0.8}, {"measurement": "Ke", "setting": "[17]", "value": 7.1, "unit": "nM"}, {"measurement": "Ratio", "setting": "[6]", "value": 3.8}, {"measurement": "Ratio", "setting": "[7]", "value": 0.6}]}, {"compound": "Cn1c2c(c3c1[C@@H]1Oc4c(O)ccc5c4[C@@]14CCN(CC1CC1)[C@H](C5)[C@]4(O)C3)C[C@@]1(O)[C@H]3Cc4ccc(O)c5c4[C@@]1(CCN3CC1CC1)[C@H]2O5", "values": [{"measurement": "Selectivity ratio", "setting": "[1]", "value": 41}, {"measurement": "Selectivity ratio", "setting": "[2]", "value": 79}, {"measurement": "Ratio", "setting": "[3]", "value": 2.8}, {"measurement": "Ke", "setting": "[4]", "value": 0.14, "unit": "nM"}, {"measurement": "Ke", "setting": "[18]", "value": 11, "unit": "nM"}, {"measurement": "Ratio", "setting": "[6]", "value": 148}, {"measurement": "Ratio", "setting": "[7]", "value": 4.5}, {"measurement": "Ke", "setting": "[19]", "value": 5.7, "unit": "nM"}]}, {"compound": "CN1CC[C@]23c4c5ccc(O)c4O[C@H]2c2[nH]c4c(c2C[C@@]3(O)[C@H]1C5)C[C@@]1(O)[C@H]2Cc3ccc(O)c5c3[C@@]1(CCN2C)[C@H]4O5", "values": [{"measurement": "Ratio", "setting": "[3]", "value": 0.88}, {"measurement": "IC50", "setting": "[20]", "value": 2.63, "unit": "µM"}, {"measurement": "IC50", "setting": "[15]", "value": 0.17, "unit": "µM"}, {"measurement": "IC50", "setting": "[16]", "value": 0.25, "unit": "µM"}, {"measurement": "Ratio", "setting": "[6]", "value": 1.6}, {"measurement": "Ratio", "setting": "[7]", "value": 1.1}]}, {"compound": "COc1ccc2c3c1O[C@H]1c4[nH]c5c(c4C[C@H]4[C@@H](C2)N(C)CC[C@]314)C[C@H]1[C@H]2Cc3ccc(OC)c4c3[C@@]1(CCN2C)[C@H]5O4", "values": [{"measurement": "Ratio", "setting": "[3]", "value": 0.51}, {"measurement": "IC50", "setting": "[15]", "value": 1, "unit": "µM"}, {"measurement": "IC50", "setting": "[16]", "value": 0.33, "unit": "µM"}, {"measurement": "Ratio", "setting": "[6]", "value": 0.43}, {"measurement": "Ratio", "setting": "[7]", "value": 0.93}]}, {"compound": "CC(=O)O[C@@]12Cc3c([nH]c4c3C[C@@]3(OC(C)=O)[C@H]5Cc6ccc(O)c7c6[C@@]3(CCN5CC3CC3)[C@H]4O7)[C@@H]3Oc4c(O)ccc5c4[C@@]31CCN(CC1CC1)[C@@H]2C5", "values": [{"measurement": "Selectivity ratio", "setting": "[1]", "value": 32}, {"measurement": "Selectivity ratio", "setting": "[2]", "value": 111}, {"measurement": "Ratio", "setting": "[3]", "value": 3.4}, {"measurement": "Ke", "setting": "[4]", "value": 0.38, "unit": "nM"}, {"measurement": "Ke", "setting": "[9]", "value": 42, "unit": "nM"}, {"measurement": "Ke", "setting": "[10]", "value": 12, "unit": "nM"}, {"measurement": "Ratio", "setting": "[6]", "value": 261}, {"measurement": "Ratio", "setting": "[7]", "value": 9.2}]}]}
